Laboratory results published in ChEMBL document CHEMBL1126138, “Preparation and opioid activity of analogues of the analgesic dipeptide 2,6-dimethyl-L-tyrosyl-N-(3-phenylpropyl)-D-alaninamide” (J Med Chem, 1992).

Assays:
[1] = molecular target: Delta-type opioid receptor (Rattus norvegicus) (UniProt P33533); assay: Ratio of IC50 of opioid receptor delta to IC50 opioid receptor mu
[2] = molecular target: Kappa-type opioid receptor (Rattus norvegicus) (UniProt P34975); assay: Ratio of IC50 of opioid receptor kappa to IC50 opioid receptor mu
Chain of Kappa-type opioid receptor (Rattus norvegicus) (P34975 whole entry): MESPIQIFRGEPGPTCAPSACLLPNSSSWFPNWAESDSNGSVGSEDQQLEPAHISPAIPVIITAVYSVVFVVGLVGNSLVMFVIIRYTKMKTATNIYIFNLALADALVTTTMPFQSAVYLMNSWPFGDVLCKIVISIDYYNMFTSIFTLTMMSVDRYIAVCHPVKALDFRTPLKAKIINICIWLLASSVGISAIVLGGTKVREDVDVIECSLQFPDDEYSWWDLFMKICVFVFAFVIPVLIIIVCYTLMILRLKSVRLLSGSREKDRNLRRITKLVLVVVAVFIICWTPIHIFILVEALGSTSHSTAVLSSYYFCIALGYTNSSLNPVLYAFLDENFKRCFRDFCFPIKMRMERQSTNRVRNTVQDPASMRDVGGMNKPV

[3] = molecular target: Delta-type opioid receptor (Rattus norvegicus, UniProt P33533); assay: Binding ability towards opioid receptor delta expressed in homogenates of rat brain.; format: tissue-based
Chain of Delta-type opioid receptor (P33533 whole entry): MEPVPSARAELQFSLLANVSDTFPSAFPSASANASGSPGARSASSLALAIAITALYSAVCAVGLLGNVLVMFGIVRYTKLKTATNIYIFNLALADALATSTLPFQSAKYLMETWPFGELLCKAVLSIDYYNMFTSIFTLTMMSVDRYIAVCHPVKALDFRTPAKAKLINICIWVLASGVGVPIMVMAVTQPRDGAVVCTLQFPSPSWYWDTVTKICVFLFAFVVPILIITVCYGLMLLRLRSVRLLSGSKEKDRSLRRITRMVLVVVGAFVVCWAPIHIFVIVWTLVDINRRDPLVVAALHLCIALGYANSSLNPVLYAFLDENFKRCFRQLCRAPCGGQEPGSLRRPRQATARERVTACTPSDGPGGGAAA

Mu-type opioid receptor = Mu-type opioid receptor (Rattus norvegicus, UniProt P33535); assay: Binding ability towards opioid receptor mu expressed in homogenates of rat brain.; format: tissue-based
Chain of Mu-type opioid receptor (P33535 whole entry): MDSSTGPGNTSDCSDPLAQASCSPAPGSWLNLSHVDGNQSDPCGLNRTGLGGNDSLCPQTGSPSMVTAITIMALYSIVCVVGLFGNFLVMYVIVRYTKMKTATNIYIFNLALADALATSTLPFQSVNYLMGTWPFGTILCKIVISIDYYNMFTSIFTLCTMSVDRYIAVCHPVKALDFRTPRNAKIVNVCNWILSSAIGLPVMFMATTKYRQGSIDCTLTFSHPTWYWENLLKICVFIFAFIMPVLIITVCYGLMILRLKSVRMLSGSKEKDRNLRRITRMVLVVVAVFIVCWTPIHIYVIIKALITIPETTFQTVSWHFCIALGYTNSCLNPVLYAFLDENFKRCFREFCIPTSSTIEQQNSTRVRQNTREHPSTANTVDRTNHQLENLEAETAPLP

Mus musculus [4] = species on record: Mus musculus; assay: Analgesic activity evaluated in mice by writhing test (confidence limit); format: functional
Mus musculus [5] = assay: Number of mice of those tested in which 10 mg/kg compound inhibited writhing; format: functional
Procedure, shortened: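 Mouse writhing test with a single 10 mg/kg dose of compound. The value is the count of mice whose writhing was inhibited, out of the number tested.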

[6] = molecular target: Delta-type opioid receptor (Rattus norvegicus) (UniProt P33533); assay: Binding ability towards opioid receptor delta expressed in homogenates of rat brain at 100 nM concentration; format: tissue-based
Procedure, shortened: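 Rat brain homogenate, δ opioid binding site. Test compound at 100 nM. The value is the maximum percent displacement at that concentration.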

Chain of Delta-type opioid receptor (Rattus norvegicus) (P33533 whole entry): as the sequence (P33533 whole entry) above

Cc1cc(O)cc(C)c1C[C@H](N)C(=O)N[C@@H](COCCCc1ccccc1)COC(C)(C)C
Ratio [1]: 10.3
Ratio [2]: 282
IC50 [3]: 340 nM
IC50 (Mu-type opioid receptor): 33 nM
ED50 (Mus musculus [4]): 1.7 mg/kg

Cc1cc(O)cc(C)c1C[C@H](N)C(=O)N[C@H](C)CNCCCc1ccccc1
Ratio [1]: 354
Ratio [2]: 2540
IC50 [3]: 46 nM
IC50 (Mu-type opioid receptor): 0.13 nM
No. of mice (Mus musculus [5]): 4

Cc1cc(O)cc(C)c1C[C@H](N)C(=O)N1CCCCC1CNCCCc1ccccc1 (some centres not stated)
Ratio [1]: 269
Ratio [2]: 222
IC50 [3]: 12.1 nM
IC50 (Mu-type opioid receptor): 0.045 nM
No. of mice (Mus musculus [5]): 3

Cc1cc(O)cc(C)c1C[C@H](N)C(=O)N[C@H](C)COCCCc1ccccc1
Ratio [1]: 42
Ratio [2]: 2600
IC50 [3]: 21 nM
No. of mice (Mus musculus [5]): 3

Cc1cc(O)cc(C)c1C[C@H](N)C(=O)NC(C)/C(F)=C/CCCc1ccccc1 (some centres not stated)
Displacement [6]: 47.3%
Ratio [2]: 1160
IC50 (Mu-type opioid receptor): 6.9 nM
ED50 (Mus musculus [4]): 2.1 mg/kg

Cc1cc(O)cc(C)c1C[C@H](N)C(=O)N[C@H](CO)COCCCc1ccccc1
Ratio [1]: 139
Ratio [2]: 3530
IC50 [3]: 233 nM
IC50 (Mu-type opioid receptor): 1.67 nM
ED50 (Mus musculus [4]): 2.1 mg/kg

Cc1cc(O)cc(C)c1C[C@H](N)C(=O)NC(C)/C=C/CCCc1ccccc1 (some centres not stated)
Displacement [6]: 39.3%
Ratio [2]: 1100
IC50 (Mu-type opioid receptor): 5.4 nM
ED50 (Mus musculus [4]): 2.1 mg/kg

Cc1cc(O)cc(C)c1C[C@H](N)C(=O)N1CCCCC1COCCCc1ccccc1 (some centres not stated)
Ratio [1]: 67.9
Ratio [2]: 173
IC50 [3]: 110 nM
IC50 (Mu-type opioid receptor): 1.62 nM
ED50 (Mus musculus [4]): 2.1 mg/kg

Cc1cc(O)cc(C)c1C[C@H](N)C(=O)N[C@H](C)C(=O)NCCCc1ccccc1
Ratio [1]: 30.6
Ratio [2]: 2920
IC50 [3]: 3.98 nM
IC50 (Mu-type opioid receptor): 0.13 nM
ED50 (Mus musculus [4]): 0.52 mg/kg
